Assay [1] relates to Pseudomonas aeruginosa. The assay is described as follows: Ratio of Kinact to KI for Pseudomonas aeruginosa His6-tagged DDAH expressed in Escherichia coli BL21(DE3) using S-methyl-Lthiocitrulline as substrate up to 1 mM measured every 20 secs for 10 mins by fluorescence spectrophotometry.
Assay [2] deals with Pseudomonas aeruginosa. The experiment in a line: Inhibition of Pseudomonas aeruginosa His6-tagged DDAH expressed in Escherichia coli BL21(DE3) using S-methyl-Lthiocitrulline as substrate at 100 uM measured every 20 secs for 10 mins.
In assay [3] the target is T1, N(G),N(G)-dimethylarginine dimethylaminohydrolase 1 (Homo sapiens, UniProt O94760). The assay is described as follows: Inhibition of human recombinant His6-tagged DDAH1 expressed in Escherichia coli BL21(DE3) using Nomega,Nomega-dimethyl-L-arginine as substrate at 400 uM after 1 to 2 hrs by colorimetric ureido derivitization assay. The method in brief:
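Rapid-onset secondary assay. Compound (400 μM) mixed with ADMA (300 μM, 2.5-fold over KM) in Reaction Buffer (Na2HPO4 172 mM, KCl 172 mM, Tween-20 0.02%, EDTA 2 mM, pH 7.3). Started with human DDAH-1 (1 μM final), run 1–2 h, quenched with HCl (1 M final). Ureido product read colorimetrically; ≥20% inhibition counted as a hit.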

Assay [4] addresses T1, N(G),N(G)-dimethylarginine dimethylaminohydrolase 1. The experiment in a line: Inhibition of human recombinant His6-tagged DDAH1 expressed in Escherichia coli BL21(DE3) using S-methyl-L-thiocitrulline as substrate at 100 uM by CPM-based fluorescence spectrophotometry. The method in brief: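 Primary HTS run in duplicate. Compound at 100 μM with human DDAH-1 (20 nM), S-methyl-L-thiocitrulline (0.4 μM) and CPM (3.5 μM) in K2HPO4 172 mM, KCl 172 mM, EDTA 2 mM, Tween-20 0.02%, DMSO 1%, pH 7.3. Enzyme–compound preincubation 10 min.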

For assay [5] the target is unchanged. The experiment in a line: Inhibition of human recombinant His6-tagged DDAH1 expressed in Escherichia coli BL21(DE3) using Nomega,Nomega-dimethyl-L-arginine as substrate at 400 uM incubated for 10 to 20 mins prior to substrate addition measured after 1 to 2 hrs by colorimetric ureido derivitization assay in presence of 2 mM reduced glutathione. The method, boiled down: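 Compound (400 μM) preincubated 10–20 min at room temperature with human DDAH-1 (1 μM) and reduced glutathione (2 mM) in Reaction Buffer, pH 7.3. ADMA (300 μM) then added; 1–2 h at room temperature, HCl quench (1 M final), colorimetric ureido derivatization. Inhibition compared against assays without glutathione.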

The target is the same in assay [6]. The assay is described as follows: Inhibition of human recombinant His6-tagged DDAH1 expressed in Escherichia coli BL21(DE3) using Nomega,Nomega-dimethyl-L-arginine as substrate at 400 uM by colorimetric ureido derivitization assay. Particulars: TDE = time-dependent effect.
For assay [7] the target is unchanged. The assay is described as follows: Reversible inhibition of human recombinant His6-tagged DDAH1 expressed in Escherichia coli BL21(DE3) using 1 mM Nomega,Nomega-dimethyl-L-arginine as substrate incubated up to 120 mins prior to substrate addition measured after 120 mins by colorimetric ureido derivitization assay. The method in brief: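 Human DDAH-1 (30 μM) incubated at room temperature with compound (0–2 mM) in Na2HPO4 100 mM, NaCl 100 mM, EDTA 2 mM, Tween-20 0.02%, pH 7.25, with or without reduced glutathione (2 mM). After 0–120 min, diluted 40-fold into ADMA (1 mM) in the same buffer. Incubated a further 120 min, quenched with HCl (300 mM final), and L-citrulline read colorimetrically.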

Assay [8] shares this target. The assay is described as follows: Competitive inhibition of human recombinant His6-tagged DDAH1 expressed in Escherichia coli BL21(DE3) using Nomega,Nomega-dimethyl-L-arginine as substrate after 80 mins by double-reciprocal plot analysis.
Assay [9] has the same target. The experiment in a line: Inhibition of human recombinant His6-tagged DDAH1 expressed in Escherichia coli BL21(DE3) using Nomega,Nomega-dimethyl-L-arginine as substrate after 80 mins by colorimetric ureido derivitization assay.
For assay [10], the system named is Pseudomonas aeruginosa. The assay is described as follows: Inhibition of Pseudomonas aeruginosa His6-tagged DDAH expressed in Escherichia coli BL21(DE3) using S-methyl-Lthiocitrulline as substrate up to 1 mM measured every 20 secs for 10 mins by fluorescence spectrophotometry.

The structures appear in SMILES notation. Activity calls are given as the source filed them. The calls are words filed in the database; no cut-off is given here.

T1 sequence (O94760 whole entry): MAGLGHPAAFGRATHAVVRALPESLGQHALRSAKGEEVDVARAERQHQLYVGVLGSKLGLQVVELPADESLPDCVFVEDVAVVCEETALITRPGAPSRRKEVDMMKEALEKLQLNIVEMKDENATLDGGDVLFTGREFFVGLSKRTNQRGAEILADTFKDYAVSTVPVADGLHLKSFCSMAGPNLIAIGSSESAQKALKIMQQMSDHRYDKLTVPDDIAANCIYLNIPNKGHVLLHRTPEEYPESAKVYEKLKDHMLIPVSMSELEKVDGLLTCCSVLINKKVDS

Broadly, the inhibition is the drop in the measured response relative to a control, in per cent. On to `Cc1cc(Br)ccn1`, for which, in the assay with Pseudomonas aeruginosa [1], the Ratio stood at 4.8 M⁻¹ s⁻¹. Besides, the inhibition is 89% in the assay with Pseudomonas aeruginosa [2]; 74% in assay [3]; 55% in assay [4]; 95% in assay [5]; “tde” in [6].

One may read the Ki as a measure of affinity in units of concentration, obtained from inhibition or displacement. The term IC50 denotes the concentration that gives 50% inhibition. Consider `CCc1nc2ccccc2[nH]1`, for which the inhibition was 1% with Pseudomonas aeruginosa [2], 36% in [3], 4% in assay [4] and 25% in [5]. For the same molecule, the inhibition result in assay [7] was “Active”. In assay [8], the Ki was 0.8 mM. Further, the IC50 in assay [9] is 1.4 mM. In the assay with Pseudomonas aeruginosa [10], the inhibition result was “inactive”.

For `OCc1cc(Cl)ccn1`, the Ratio in the assay on Pseudomonas aeruginosa [1] was found to be 0.65 M⁻¹ s⁻¹. The inhibition in the assay on Pseudomonas aeruginosa [2] is 50%; in assay [3], 56%; in assay [4] it was 17%; in assay [5] it was 46%; in assay [6], “tde”.

Consider `NCCSc1nc2ccccc2o1`, for which the inhibition in [3] was 21%; in assay [5] it was 23%. Also, the inhibition result in assay [7] is “Active”. Moreover, the Ki in assay [8] stood at 1.7 mM. In addition, in [9], the IC50 worked out at 2.7 mM.

These data come from ChEMBL document CHEMBL2086358, “Discovery of structurally-diverse inhibitor scaffolds by high-throughput screening of a fragment library with dimethylarginine dimethylaminohydrolase” (Bioorg Med Chem, 2012).
